Test results: ChEMBL document CHEMBL1132183 (J Med Chem, 1999)

Experiments:
[1] = target: T1, Alpha-1B adrenergic receptor (Homo sapiens, UniProt P35368); test: Displacement of [3H]prazosin from human cloned Alpha-1B adrenergic receptor
T1 sequence (P35368 whole entry): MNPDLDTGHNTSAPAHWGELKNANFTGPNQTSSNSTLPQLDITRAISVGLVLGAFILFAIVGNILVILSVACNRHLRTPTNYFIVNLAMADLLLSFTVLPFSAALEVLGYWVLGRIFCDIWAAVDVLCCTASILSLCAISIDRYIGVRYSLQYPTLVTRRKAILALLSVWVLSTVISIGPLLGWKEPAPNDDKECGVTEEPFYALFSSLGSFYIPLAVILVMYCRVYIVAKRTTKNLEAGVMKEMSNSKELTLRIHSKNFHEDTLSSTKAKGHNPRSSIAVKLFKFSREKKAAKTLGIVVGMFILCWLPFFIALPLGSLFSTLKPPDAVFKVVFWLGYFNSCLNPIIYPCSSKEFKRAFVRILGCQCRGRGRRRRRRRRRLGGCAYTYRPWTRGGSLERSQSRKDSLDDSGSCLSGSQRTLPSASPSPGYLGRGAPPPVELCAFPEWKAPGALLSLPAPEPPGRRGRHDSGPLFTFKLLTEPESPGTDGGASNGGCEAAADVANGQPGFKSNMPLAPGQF
Outline: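 CHO cells stably transfected with each human α1 subtype; 30 μg membrane protein in 50 mM Tris-HCl pH 7.4 with 0.1–0.4 nM [3H]prazosin, 30 min at 25 °C. Competitors 1 pM–10 μM. Nonspecific binding defined with 10 μM phentolamine. Filtration, scintillation counting. Ki by Cheng–Prusoff; 2–3 experiments in triplicate.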

[2] = target: T2, 5-hydroxytryptamine receptor 1A (Homo sapiens) (UniProt P08908); test: Concentration required to obtain 50% maximal stimulation of [35S]GTP gamma-S binding to human cloned 5-HT1A receptors of cell membranes from HeLa cells; assay type: functional
T2 sequence (whole entry): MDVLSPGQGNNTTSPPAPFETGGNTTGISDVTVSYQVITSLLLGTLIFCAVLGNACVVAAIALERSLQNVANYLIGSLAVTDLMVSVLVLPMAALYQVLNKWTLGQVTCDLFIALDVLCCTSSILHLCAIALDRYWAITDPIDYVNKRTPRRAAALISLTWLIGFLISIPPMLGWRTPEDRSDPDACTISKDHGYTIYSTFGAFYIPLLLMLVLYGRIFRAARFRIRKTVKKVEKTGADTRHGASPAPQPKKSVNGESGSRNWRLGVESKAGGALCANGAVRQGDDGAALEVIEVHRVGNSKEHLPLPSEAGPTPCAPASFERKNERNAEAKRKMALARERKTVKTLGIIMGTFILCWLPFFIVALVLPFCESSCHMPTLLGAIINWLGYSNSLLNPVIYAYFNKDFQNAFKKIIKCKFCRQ
Outline: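 [35S]GTPγS binding in membranes of HeLa cells stably expressing human 5-HT1A, in 20 mM HEPES, 3 mM MgSO4, 120 mM NaCl pH 7.4. Preincubation 20 min at 30 °C with 30 μM GDP and drug (0.1 nM–100 μM), then 150–250 pM [35S]GTPγS for 30 min at 30 °C. Stimulation above basal was scaled to the 5-HT maximum (100%). Emax and pD2 came from curve fits; triplicate, 2–3 sessions.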

[3] = target: T3, Adrenergic receptor alpha-2 (Rattus norvegicus, UniProt P22086+P19328+P22909); test: Displacement of [3H]rauwolscine from rat brain Alpha-2 adrenergic receptor
T3 sequence (P22086 whole entry): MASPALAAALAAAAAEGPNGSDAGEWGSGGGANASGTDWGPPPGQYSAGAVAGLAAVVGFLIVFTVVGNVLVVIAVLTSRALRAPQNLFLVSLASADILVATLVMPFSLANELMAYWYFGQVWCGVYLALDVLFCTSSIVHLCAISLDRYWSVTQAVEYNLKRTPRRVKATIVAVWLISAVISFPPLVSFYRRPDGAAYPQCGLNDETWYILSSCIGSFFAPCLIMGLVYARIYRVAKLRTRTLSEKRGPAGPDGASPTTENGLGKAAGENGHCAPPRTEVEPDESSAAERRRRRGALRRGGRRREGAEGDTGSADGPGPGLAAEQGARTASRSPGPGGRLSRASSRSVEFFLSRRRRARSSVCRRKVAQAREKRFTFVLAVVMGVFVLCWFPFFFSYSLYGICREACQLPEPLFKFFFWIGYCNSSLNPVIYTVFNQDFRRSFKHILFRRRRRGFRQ
T3 sequence (P19328 whole entry): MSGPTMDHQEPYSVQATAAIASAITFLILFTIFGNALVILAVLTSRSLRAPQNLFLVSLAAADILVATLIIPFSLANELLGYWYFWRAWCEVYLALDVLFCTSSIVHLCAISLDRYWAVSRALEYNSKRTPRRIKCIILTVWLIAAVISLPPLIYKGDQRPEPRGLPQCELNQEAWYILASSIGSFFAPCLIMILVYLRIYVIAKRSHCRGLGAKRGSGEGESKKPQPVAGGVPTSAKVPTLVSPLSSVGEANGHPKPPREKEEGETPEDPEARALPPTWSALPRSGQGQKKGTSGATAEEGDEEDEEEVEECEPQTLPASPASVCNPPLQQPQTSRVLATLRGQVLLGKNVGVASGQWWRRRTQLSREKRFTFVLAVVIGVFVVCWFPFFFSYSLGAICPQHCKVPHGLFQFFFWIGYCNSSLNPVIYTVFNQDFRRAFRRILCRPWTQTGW
T3 sequence (P22909 whole entry): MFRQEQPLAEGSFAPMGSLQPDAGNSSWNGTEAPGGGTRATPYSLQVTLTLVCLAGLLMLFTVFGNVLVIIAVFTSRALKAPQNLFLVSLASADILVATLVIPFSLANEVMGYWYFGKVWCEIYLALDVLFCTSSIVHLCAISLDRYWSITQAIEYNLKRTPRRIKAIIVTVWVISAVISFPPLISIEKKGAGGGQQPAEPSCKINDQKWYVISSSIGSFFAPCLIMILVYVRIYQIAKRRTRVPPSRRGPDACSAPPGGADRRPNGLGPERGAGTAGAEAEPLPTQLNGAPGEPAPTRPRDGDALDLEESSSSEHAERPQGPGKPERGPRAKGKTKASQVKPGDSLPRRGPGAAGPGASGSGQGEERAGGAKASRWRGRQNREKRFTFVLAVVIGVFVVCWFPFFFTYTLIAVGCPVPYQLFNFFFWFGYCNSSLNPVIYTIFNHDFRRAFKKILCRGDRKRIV
Outline: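 Rat cerebral cortex membranes (male Sprague–Dawley) were washed in Tris-HCl pH 7.4 and resuspended with 10 μM pargiline and 0.1% ascorbic acid. They were incubated 30 min at 25 °C with 0.5–1.5 nM [3H]rauwolscine. Nonspecific binding was taken with 10 μM phentolamine. Filtration and scintillation counting followed, and Ki was obtained by Cheng–Prusoff.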

Row | Compound | Ki [1] [µM] | pD2 [2] | Log Ki [3]
1 | O[C@H]1[C@@H](NC[C@H]2COc3ccccc3O2)CC[C@@H]1Oc1ccccc1 | 1.82 | 7.3 | -6.23
2 | O[C@@H]1[C@H](NC[C@@H]2COc3ccccc3O2)CC[C@H]1Oc1ccccc1 | 0.0933 | 5.87 | -6.27
3 | O[C@H]1[C@@H](NC[C@@H]2COc3ccccc3O2)CC[C@@H]1Oc1ccccc1 | > 1 | 7.96 | -6.21
4 | O[C@@H]1[C@H](NC[C@H]2COc3ccccc3O2)CC[C@H]1Oc1ccccc1 | – | 5.87 | -6.05
